Activity calls are given as the source filed them. No cut-off for these calls is given here. *1 amine or outer side, *2 acyl side, *3 side chain or, on linkers, in order; H or OH if unused. Where a SMILES comes first, the peptide text is derived from it. Bridges are numbered along the chain shown (N, C = ends). Side-chain parts run from the residue outwards. [ ]: non-standard residue; d: D form. The star is where a group is joined. N(prolylmethyl)Phe = O=C(CN([C@@H](Cc1ccccc1)C(=O)[*:2])[*:1])[C@@H]1CCCN1[*:3]; X1 = O=C(CCCOCCOCCOCCOCCOCCC(=O)NCCOCCOCC(=O)[*:1])NCCOCCOCC(=O)[*:2]; X2 = O=C(CCOCCOCCOCCOCCOCCOCCOCCOCCOCCOCCOCCC(=O)[*:2])[*:1]; 5FAM = O=C1OC2(c3ccc(O)cc3Oc3cc(O)ccc32)c2ccc(C(=O)*)cc21; X3 = O=C(CCOCCOCCOCCOCCOCCOCCOCCC(=O)[*:2])[*:1]
Key:
[1] = test system: T-cell; assay: Inhibition of P28 TCL2 T cell proliferation assessed as incorporation of [3H]-thymidine in presence of 10 uM antigen peptide; assay type: functional, cell-based; conditions: Homo sapiens
In short: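 HLA-DR3/DQ2 homozygous EBV B-lymphoblastoid cells (VAVY or CD114), fixed with 1% paraformaldehyde or 0.05% glutaraldehyde, peptide-loaded overnight at 2×10^6 cells/ml. Next day at 1×10^6/ml, duplicates, mixed with equal volume of P28 TCL2 T cells; 37°C, 5% CO2, 48 h. [3H]thymidine added, further 12–16 h, scintillation counting.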

[2] = Binding affinity to DQ2; design: species or system Homo sapiens
In short: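 Competition binding: 125I-labeled indicator peptide (30,000 cpm; 1–5 nM) plus graded unlabeled peptide incubated overnight with 70–200 nM DQ2 at 37°C, pH 5.2, with protease inhibitor cocktail. Bound separated from free on Sephadex G-50 spin columns; radioactivity counted; IC50 as competitor level halving indicator binding, from three 3-fold titration experiments.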

[3] = species on record: Homo sapiens; assay: Binding affinity to recombinant DQ2 at pH 7.3 by fluorescent-conjugated peptide exchange assay
In short: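 Recombinant soluble DQ2 with N-terminally fused gliadin epitope, cleaved with ~2% w/w thrombin in PBS pH 7.3, 0°C, 2 h. 4.7 μM DQ2 with 0.185 μM fluorescein-labeled peptide (25:1), 37°C, 5 h, final pH 7.3. HPSEC with fluorescence (ex 495/em 520 nm); bound peptide as percent of total; mean of two experiments.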

| IC50 [2] [nM] | Activity [3] | SMILES | Activity [1] |
| --- | --- | --- | --- |
| 300 | Active | CC(C)C[C@H](NC(=O)c1ccc2c(c1)C(=O)OC21c2ccc(O)cc2Oc2cc(O)ccc21)C(=O)N[C@@H](CCC(=O)O)C(=O)N[C@@H](CC(C)C)C(=O)N[C@@H](CCC(N)=O)C(=O)N1CCC[C@H]1C(=O)CN[C@@H](Cc1ccccc1)C(=O)N1CCC[C@H]1C(=O)N[C@@H](CCC(=O)O)C(=O)N1CCC[C@H]1C(=O)N[C@@H](CCC(=O)O)C(=O)N[C@H]1CCCCNC(=O)COCCOCCNC(=O)CCOCCOCCOCCOCCOCCCC(=O)NCCOCCOCC(=O)NCCCC[C@@H](C(=O)N2CCC[C@H]2C(=O)N[C@@H](Cc2ccc(O)cc2)C(=O)O)NC(=O)[C@H](CCC(=O)O)NC(=O)[C@@H]2CCCN2C(=O)[C@H](CCC(=O)O)NC(=O)[C@@H]2CCCN2C(=O)[C@H](Cc2ccc(O)cc2)NC(=O)[C@@H]2CCCN2C1=O (H-[N(prolylmethyl)Phe]([Gln-Leu-Glu-Leu-5FAM])PEPEKPYPEPEKPY-OH; linker 6-13 via X1) | Dose-dependent effect |
| 800 | – | CC(=O)N[C@H]1CCCCNC(=O)CCOCCOCCOCCOCCOCCOCCOCCOCCOCCOCCOCCC(=O)NCCCC[C@@H](C(=O)N[C@@H](CCC(=O)O)C(=O)N[C@@H](CC(C)C)C(=O)N2CCC[C@H]2C(=O)N[C@@H](Cc2ccc(O)cc2)C(=O)O)NC(=O)[C@H](CCC(=O)O)NC(=O)[C@@H]2CCCN2C(=O)[C@H](Cc2ccccc2)NC(=O)[C@@H]2CCCN2C(=O)[C@H](CCC(N)=O)NC1=O (Ac-KQPFPEKELPY-OH; linker 1-7 via X2) | Dose-dependent effect |
| 4200 | – | CC(C)C[C@@H]1NC(=O)CNC(=O)CNC(=O)CNC(=O)CNC(=O)CNC(=O)CNC(=O)[C@H](N)CSSC[C@H](C(=O)O)NC(=O)CNC(=O)CNC(=O)[C@H](Cc2ccc(O)cc2)NC(=O)[C@H]2CCCN2C(=O)[C@H](CC(C)C)NC(=O)[C@H](CCC(=O)O)NC(=O)[C@@H]2CCCN2C(=O)[C@H](CCC(N)=O)NC(=O)[C@@H]2CCCN2C(=O)[C@H](Cc2ccccc2)NC(=O)[C@@H]2CCCN2C(=O)[C@H](CCC(N)=O)NC1=O | Dose-dependent effect |
| 3100 | – | CC(C)C[C@@H]1NC(=O)CNC(=O)CNC(=O)CNC(=O)CNC(=O)[C@H](N)CSSC[C@H](C(=O)O)NC(=O)CNC(=O)CNC(=O)[C@H](Cc2ccc(O)cc2)NC(=O)[C@@H]2CCCN2C(=O)[C@H](CC(C)C)NC(=O)[C@H](CCC(=O)O)NC(=O)[C@@H]2CCCN2C(=O)[C@H](CCC(N)=O)NC(=O)[C@@H]2CCCN2C(=O)[C@H](Cc2ccccc2)NC(=O)[C@@H]2CCCN2C(=O)[C@H](CCC(N)=O)NC1=O | Dose-dependent effect |
| 200 | Active | CC(C)C[C@H](NC(=O)c1ccc2c(c1)C(=O)OC21c2ccc(O)cc2Oc2cc(O)ccc21)C(=O)N[C@@H](CCC(=O)O)C(=O)N[C@@H](CC(C)C)C(=O)N[C@@H](CCC(N)=O)C(=O)N1CCC[C@H]1C(=O)CN[C@@H](Cc1ccccc1)C(=O)N1CCC[C@H]1C(=O)N[C@@H](CCC(=O)O)C(=O)N1CCC[C@H]1C(=O)N[C@@H](CCC(=O)O)C(=O)N[C@H]1CCCCNC(=O)CCOCCOCCOCCOCCOCCC(=O)CNCCCC[C@@H](C(=O)N2CCC[C@H]2C(=O)N[C@@H](Cc2ccc(O)cc2)C(=O)O)NC(=O)[C@H](CCC(=O)O)NC(=O)[C@@H]2CCCN2C(=O)[C@H](CCC(=O)O)NC(=O)[C@@H]2CCCN2C(=O)[C@H](Cc2ccc(O)cc2)NC(=O)[C@@H]2CCCN2C1=O | Dose-dependent effect |
| 600 | – | CC(=O)N[C@H]1CCCCNC(=O)CCOCCOCCOCCOCCOCCOCCOCCC(=O)NCCCC[C@@H](C(=O)N[C@@H](CCC(=O)O)C(=O)N[C@@H](CC(C)C)C(=O)N2CCC[C@H]2C(=O)N[C@@H](Cc2ccc(O)cc2)C(=O)O)NC(=O)[C@H](CCC(=O)O)NC(=O)[C@@H]2CCCN2C(=O)[C@H](Cc2ccccc2)NC(=O)[C@@H]2CCCN2C(=O)[C@H](CCC(N)=O)NC1=O (Ac-KQPFPEKELPY-OH; linker 1-7 via X3) | Dose-dependent effect |
| 2000 | – | CC(C)C[C@@H]1NC(=O)CNC(=O)CNC(=O)[C@H](N)CSSC[C@H](C(=O)O)NC(=O)CNC(=O)CNC(=O)[C@H](Cc2ccc(O)cc2)NC(=O)[C@@H]2CCCN2C(=O)[C@H](CC(C)C)NC(=O)[C@H](CCC(=O)O)NC(=O)[C@@H]2CCCN2C(=O)[C@H](CCC(N)=O)NC(=O)[C@@H]2CCCN2C(=O)[C@H](Cc2ccccc2)NC(=O)[C@@H]2CCCN2C(=O)[C@H](CCC(N)=O)NC1=O | Dose-dependent effect |
